Shown are actives, neighbours in structure and some others; about 2.6% of the full set was active somewhere.
F508del corr – CFTR F508del correction in bronchial cells; hit rate 0.36% among 350,000; CFBE cells, YFP halide quenching; stimulated with forskolin plus potentiator P3; % fluorescence drop versus neutral controls; activity (quench increase), % at 7.58 µM;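 active = mean added fluorescence quench of at least 8% versus neutral control, with both replicates also reaching 8%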;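 also: cells transiently co-express mutant CFTR-F508del with the halide-sensitive YFP; corrector assay measuring rescue of mutant channel to the surface after 24 h compound exposure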
E-sel inducer – E-selectin induction on HUVECs. AID 686992. P16581. HUVEC E-selectin immunofluorescence imaging; normalized: neutral wells 0, TNF-alpha wells 100. hit rate 0.37% among 260,000. activation, % at 7.58 µM;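 active = mean E-selectin-positive cell signal at least 10% of the positive control, reached in at least 60% of replicates, without over 20% cell loss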
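material = human umbilical vein endothelial cells (HUVEC), E-selectin induction | quantity = 3,000 cells/well | medium = EGM-2 growth medium on 0.1% gelatin-coated wells | technique = immunofluorescence imaging | read-out basis = % PE-positive cells | control set = TNF-alpha positive control, DMSO neutral control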
miR-122 sensor – miR-122 inhibition in Huh7 cells; Huh7 miR-122 Renilla luciferase sensor, 48 h; neutral wells = 0, positive control = 100; activation (reporter increase), % at 12.5 µM; hit rate 0.3% among 340,000; AID 602342;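 active = mean replicate activation score at least 90 and every replicate individually at or above 90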;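 also: higher luciferase means less miR-122 activity so hits act as miR-122 inhibitors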
ERAP1 inh – blocks human ERAP1 aminopeptidase activity. Q9NZ08. recombinant ERAP1, Leu-AMC fluorescence, 60 min. inhibition, % at 10.7 µM. hit rate 0.15% among 340,000. AID 652197;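 active = mean replicate inhibition of at least 30%, or all replicates individually reaching that 30% level; inactive = mean below 30% and not every replicate reaching it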;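 also: 0% = neutral control wells and 100% = L-leucinethiol positive control wells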
Target sequence (Q9NZ08 whole entry, looked up): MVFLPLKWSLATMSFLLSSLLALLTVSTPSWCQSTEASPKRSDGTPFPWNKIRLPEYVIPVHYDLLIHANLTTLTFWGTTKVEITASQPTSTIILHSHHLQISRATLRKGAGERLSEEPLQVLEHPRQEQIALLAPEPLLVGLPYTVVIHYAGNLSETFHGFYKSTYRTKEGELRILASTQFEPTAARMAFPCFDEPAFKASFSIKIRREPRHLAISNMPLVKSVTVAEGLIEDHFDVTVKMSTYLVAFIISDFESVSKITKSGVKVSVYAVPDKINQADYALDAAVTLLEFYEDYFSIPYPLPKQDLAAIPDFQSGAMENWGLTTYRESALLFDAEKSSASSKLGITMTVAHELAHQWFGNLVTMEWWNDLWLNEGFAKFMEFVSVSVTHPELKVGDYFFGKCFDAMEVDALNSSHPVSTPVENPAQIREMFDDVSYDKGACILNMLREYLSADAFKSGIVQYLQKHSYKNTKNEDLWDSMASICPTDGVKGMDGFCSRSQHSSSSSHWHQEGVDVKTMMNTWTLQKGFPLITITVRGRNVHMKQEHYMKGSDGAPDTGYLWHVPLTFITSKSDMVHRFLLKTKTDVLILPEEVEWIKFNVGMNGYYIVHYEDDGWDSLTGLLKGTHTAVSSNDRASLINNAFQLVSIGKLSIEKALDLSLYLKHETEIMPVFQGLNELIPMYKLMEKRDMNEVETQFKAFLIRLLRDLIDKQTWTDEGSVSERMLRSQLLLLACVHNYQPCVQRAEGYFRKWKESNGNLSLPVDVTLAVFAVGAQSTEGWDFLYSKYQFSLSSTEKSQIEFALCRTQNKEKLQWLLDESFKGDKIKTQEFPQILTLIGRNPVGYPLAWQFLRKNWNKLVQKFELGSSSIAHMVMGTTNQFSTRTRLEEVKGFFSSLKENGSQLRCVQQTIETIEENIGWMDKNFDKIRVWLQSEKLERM
DENV2 CPE – protects cells from dengue virus 2 cytopathic effect. CPE inhibition, % at 9.99 µM. DENV2-infected cells, cytopathic effect rescue, plate reader. AID 651640. hit rate 1.7% among 350,000; in the data active = CPE inhibition above about 20%, passing the limit was not always enough; tested in BHK-21 cells;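 also: 0% = median of neutral control wells and 100% = median of positive control wells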
INS-1E GSIS act – primary screen for activators of insulin secretion dependent on glucose, INS-1E cells, GLuc reporter luminescence | INS-1E GLuc reporter insulin secretion, 2-3 h | activation, % at 16.6 µM | hit rate 0.61% among 370,000 | AID 743287;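 active = lowest replicate activation of at least 40%, so every replicate reaches that level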;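 also: 0% = median of neutral control wells and 100% = median of IBMX positive control wells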
An asterisk follows results filed as active; u = inconclusive; x = no result given; [ ] = dose if it differs, or a comment.

SMILES	F508del corr	E-sel inducer	miR-122 sensor	ERAP1 inh	DENV2 CPE	INS-1E GSIS act
COCCN(C(=O)CSc1ncn[nH]1)c1c(N)n(Cc2ccccc2)c(=O)[nH]c1=O	-3	0	1	57*	-7	-1
O=C(C[C@H]1C=C[C@H](NS(=O)(=O)c2ccccc2)[C@H](CO)O1)NCc1ccc(Cl)c(Cl)c1	1	0	x	-4	1	5
CCC(=O)N1CC2(CN(Cc3ccc(F)cc3)C2)c2c(n(C)c3cc(OC)ccc23)[C@@H]1CO	1	0	x	1	21*	3
COc1ccc([C@H]2C[C@@H](O)[C@H](n3cc(COC(=O)c4ccccc4)nn3)CN2Cc2cccs2)cc1	1	0	4	-4	56*	-4
COC(=O)C1=C(C(=O)OC)[C@@H]2N(C)c3ccccc3[C@@]23C[C@@H](CO)N(C(=O)c2cccs2)C3=N1	-1	0	-1	-2	-8	-7
Cc1ccc(C(=O)Nc2ncccc2C)cc1S(=O)(=O)N1CCCCC1	0	0	-3	-3	u	12
O=C(N[C@H]1CC[C@H](CCNC(=O)C2CCCC2)O[C@@H]1CO)c1ccncc1	-1	0	17[16.7 µM]	-1	25*	-9
C[C@H]1CN=C(Nc2ccccc2)N1CCCC1CCCC1	0	0	5	-2	58*	-3
CC(C)c1ccc(NC(=O)Nc2nc(C(N)c3ccccc3Cl)cs2)cc1 (stereo not drawn)	1	0	-3	-3	23*	0
O=C(C[C@@H]1CC[C@@H]2[C@H](COC[C@@H](O)CN2Cc2cccc(-c3ccncc3)c2)O1)N1CCOCC1	-3	0	-4[16.7 µM]	1	-1	1
Cc1ccc(Nc2nc(C(=O)NCc3ccco3)cs2)cc1	x	x	162*	x	x	x
Cc1noc(C)c1NC(=O)N(C)C[C@@H]1Oc2c(NS(=O)(=O)c3ccccc3)cccc2C(=O)N([C@@H](C)CO)C[C@@H]1C	0	0	0[16.7 µM]	1	125*	14
Cc1ccc(S(=O)(=O)N(C)C[C@H]2OCCCC[C@@H](C)Oc3ccc(NS(=O)(=O)c4cn(C)cn4)cc3C(=O)N([C@@H](C)CO)C[C@H]2C)cc1	0	x	2[16.7 µM]	7	x	-24
COC(=O)c1ccc2nc(-c3ccc(C)cc3)c(Cc3cccc(F)c3)n2c1	2	0	x	-1	8	-5
COc1ccc(NC(=O)Nc2ccc3c(c2)C(=O)N([C@@H](C)CO)C[C@H](C)[C@@H](CN(C)C(=O)C2CCCCC2)OCCCC[C@H](C)O3)cc1	2	0	-4[16.7 µM]	1	39*	10
COc1ccc(N2CCN(C(=O)c3ccc(OCc4c(C)noc4C)c(OC)c3)CC2)cc1	x	x	-11	x	x	x
S=C(NCc1ccco1)NCC1CCCO1 (stereo not drawn)	11*	x	-8	1	-1	12
O=c1c(C(c2ccccc2)c2c(O)sc3ccccc3c2=O)c(O)sc2ccccc12	x	x	x	x	x	56*
O=C(CCNC(=O)c1ccco1)Nc1ccc(Cl)cc1F	0	1	0	-1	28*	13
O=[N+]([O-])c1ccc(C[n+]2cccc(O)c2)cc1	-3	-1	2	-3	67*	-2
O=C(NC1CCCCC1)c1cccnc1Sc1ccccc1	-1	x	-1	1	12	62*
C[C@@H]1CN([C@H](C)CO)S(=O)(=O)c2ccc(C#Cc3ccccn3)cc2O[C@H]1CN(C)Cc1ccccc1	1	0	29[16.7 µM]	-1	x	-19
CO[C@H]1CN(C)C(=O)c2ccc(NS(C)(=O)=O)cc2OC[C@@H](C)N(CC2CCCCC2)C[C@@H]1C	1	0	x	x	x	-16
COc1ccc(S(=O)(=O)N(C)C[C@H]2Oc3c(NS(=O)(=O)c4ccc(F)cc4)cccc3C(=O)N([C@@H](C)CO)C[C@H]2C)cc1	0	17	5[16.7 µM]	x	-22	-14
O=C(Nc1ccc(S(=O)(=O)Nc2ncccn2)cc1)c1cc([N+](=O)[O-])ccc1Cl	0	x	-7	-1	-2	18
SMILES	F508del corr	E-sel inducer	miR-122 sensor	ERAP1 inh	DENV2 CPE	INS-1E GSIS act
CCNC(=O)C[C@@H]1CC[C@H]2[C@@H](COC[C@@H](O)CN2C(=O)Nc2c(C)noc2C)O1	-1	0	-2[16.7 µM]	-2	-6	4
CCCOc1ncnc2c1[nH]c1ccccc12	x	x	-3	x	x	x
CSc1ccccc1C(=O)OCC(=O)Nc1cccnc1Cl	2	0	-2	-2	-1	43*
C[C@H]1CN([C@@H](C)CO)C(=O)Cc2cc(NC(=O)C3CCCCC3)ccc2O[C@H]1CN(C)C(=O)NC1CCCCC1	4	307*	2[16.7 µM]	-3	-5	-3
O=S(=O)(N[C@H]1CC[C@H](CCn2cc(C3CC3)nn2)O[C@H]1CO)c1ccc(F)cc1	0	-1	-5[16.7 µM]	0	-7	-15
CCCCc1cn(C[C@H]2CC[C@@H]([C@@H]3CC[C@H](Cn4cc(CCCC)nn4)O3)O2)nn1	0	0	-1	1	-2	-3
COC(=O)[C@@]1(CCS(=O)(=O)c2ccccc2)N=C(c2ccc(OCCCO)cc2)O[C@H]1c1ccccc1	2	x	x	2	27*	x
COc1ccc(S(=O)(=O)N(C)C[C@H]2Oc3ccc(NC(=O)Cn4cnnn4)cc3CC(=O)N([C@H](C)CO)C[C@H]2C)cc1	3	-15	-1[16.7 µM]	-1	-2	4
COCC(=O)N1CC2(C1)[C@H](c1ccc(-c3ccccc3)cc1)[C@H](CO)N2C(=O)COC	0	0	x	0	-5	6
CCCC#Cc1cnc2c(c1)C(=O)N([C@@H](C)CO)C[C@H](C)[C@@H](CN(C)C(=O)c1ccc3c(c1)OCO3)O2	-1	1	8[16.7 µM]	-3	x	-12
CO[C@H]1CN(C)C(=O)c2ccc(NC(=O)c3ccccc3)cc2OC[C@@H](C)N(C(=O)CN(C)C)C[C@@H]1C	2	0	7[16.7 µM]	-5	28*	-3
COc1cc(C(=O)c2ccc3c(c2)OCO3)cc(OC)c1OC	2	2	28	-1	-4	2
COc1cccc(CN(C)C(=O)CN2C(=O)NC3(CCCc4ccccc43)C2=O)c1 (stereo not drawn)	1	-1	-6	0	73*	-3
CC(C)(C)S(=O)N1Cc2cc(C(=O)NCc3ccc4c(c3)OCO4)nc(-c3cccc(-c4cc5ccccc5o4)c3)c2[C@H]1CCO (stereo partly drawn)	4	0	x	0	1	2
CCCOc1cccc(C(=O)Nc2ccc(CN3CCOCC3)cc2)c1	0	x	x	0	25*	-1
